In one experiment the target is T1, Neprilysin (Oryctolagus cuniculus, UniProt P08049).
T1 sequence (P08049 whole entry): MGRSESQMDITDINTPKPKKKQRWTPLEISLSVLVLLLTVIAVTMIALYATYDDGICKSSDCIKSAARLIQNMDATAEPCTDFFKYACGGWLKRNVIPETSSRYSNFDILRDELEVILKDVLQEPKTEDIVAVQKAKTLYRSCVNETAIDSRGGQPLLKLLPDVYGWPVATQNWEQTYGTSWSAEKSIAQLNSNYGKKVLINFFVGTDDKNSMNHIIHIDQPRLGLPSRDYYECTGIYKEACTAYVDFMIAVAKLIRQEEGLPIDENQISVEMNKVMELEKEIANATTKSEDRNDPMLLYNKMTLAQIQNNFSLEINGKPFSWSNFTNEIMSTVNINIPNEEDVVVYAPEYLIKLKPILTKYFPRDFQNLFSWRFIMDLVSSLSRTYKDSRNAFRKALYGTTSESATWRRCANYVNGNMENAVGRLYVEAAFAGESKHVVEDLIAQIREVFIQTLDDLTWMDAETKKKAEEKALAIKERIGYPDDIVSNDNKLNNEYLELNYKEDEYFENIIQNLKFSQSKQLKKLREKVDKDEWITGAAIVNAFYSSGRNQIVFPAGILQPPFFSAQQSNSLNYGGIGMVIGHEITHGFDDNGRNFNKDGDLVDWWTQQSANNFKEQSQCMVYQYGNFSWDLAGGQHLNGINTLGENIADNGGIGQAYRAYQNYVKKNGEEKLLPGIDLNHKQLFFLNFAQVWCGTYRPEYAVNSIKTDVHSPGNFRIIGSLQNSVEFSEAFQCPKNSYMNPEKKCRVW
The experiment in a line: In vitro inhibition of neutral endopeptidase. A digest of the protocol:
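NEP purified from rabbit kidney, 1 pmol/100 µL final, preincubated 15 min at 25 °C with increasing inhibitor concentrations in 50 mM Tris-HCl pH 7.4. Substrate [3H]-D-Ala2-Leu-enkephalin at 20 nM final, 30 min; stopped with 0.5 M HCl. [3H]Tyr-D-Ala-Gly separated on polystyrene beads and counted by scintillation. IC50 is the mean ± SEM of three independent experiments run in triplicate.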

For experiment [1], the target named is T2, Angiotensin-converting enzyme (Rattus norvegicus, UniProt P47820).
T2 sequence (P47820 whole entry): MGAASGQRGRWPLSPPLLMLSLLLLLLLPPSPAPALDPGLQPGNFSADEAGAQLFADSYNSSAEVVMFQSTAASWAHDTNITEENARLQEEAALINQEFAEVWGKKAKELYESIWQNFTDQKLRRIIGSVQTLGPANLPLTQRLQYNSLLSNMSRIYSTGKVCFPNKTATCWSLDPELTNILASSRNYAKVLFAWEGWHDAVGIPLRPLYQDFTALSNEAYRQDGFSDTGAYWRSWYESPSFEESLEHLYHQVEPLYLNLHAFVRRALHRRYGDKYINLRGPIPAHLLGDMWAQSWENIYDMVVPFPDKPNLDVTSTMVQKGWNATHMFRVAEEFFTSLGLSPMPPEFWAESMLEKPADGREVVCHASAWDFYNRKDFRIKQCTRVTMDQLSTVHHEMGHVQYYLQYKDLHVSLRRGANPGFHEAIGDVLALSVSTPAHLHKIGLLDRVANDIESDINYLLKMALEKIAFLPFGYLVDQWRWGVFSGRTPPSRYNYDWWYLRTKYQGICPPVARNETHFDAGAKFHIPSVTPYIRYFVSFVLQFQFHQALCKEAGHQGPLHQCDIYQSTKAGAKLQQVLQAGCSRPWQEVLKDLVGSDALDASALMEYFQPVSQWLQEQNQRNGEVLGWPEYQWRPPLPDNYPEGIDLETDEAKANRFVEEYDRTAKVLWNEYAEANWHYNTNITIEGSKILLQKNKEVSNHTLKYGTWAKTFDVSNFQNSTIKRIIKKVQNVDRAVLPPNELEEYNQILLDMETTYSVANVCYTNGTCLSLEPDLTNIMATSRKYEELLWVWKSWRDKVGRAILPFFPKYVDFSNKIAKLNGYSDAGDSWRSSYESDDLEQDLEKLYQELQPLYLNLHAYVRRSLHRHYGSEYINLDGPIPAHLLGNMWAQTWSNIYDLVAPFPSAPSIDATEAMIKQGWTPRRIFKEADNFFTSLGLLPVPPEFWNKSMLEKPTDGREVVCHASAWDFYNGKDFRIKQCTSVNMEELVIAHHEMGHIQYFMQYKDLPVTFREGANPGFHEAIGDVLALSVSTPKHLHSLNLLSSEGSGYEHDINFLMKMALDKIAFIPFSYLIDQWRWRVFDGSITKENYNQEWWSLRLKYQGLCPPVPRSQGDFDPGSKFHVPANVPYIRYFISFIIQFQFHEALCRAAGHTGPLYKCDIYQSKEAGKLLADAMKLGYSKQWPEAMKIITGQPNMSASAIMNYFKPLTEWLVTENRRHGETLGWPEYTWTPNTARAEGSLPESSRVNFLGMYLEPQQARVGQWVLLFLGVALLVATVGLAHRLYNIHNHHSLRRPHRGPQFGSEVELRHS
The experiment in a line: In vitro inhibition of rat angiotensin I converting enzyme. A digest of the protocol: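 ACE purified from rat testis, 0.02 pmol/100 µL final, preincubated 15 min at 37 °C with varying inhibitor in 50 mM Tris-HCl pH 8.0. N-Cbz-Phe-His-Leu added to 0.05 mM final, 15 min; stopped with 2 M NaOH. His-Leu measured fluorimetrically (ex 365, em 495 nm) against a His-Leu calibration curve. IC50 is the mean ± SEM of three experiments in triplicate.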

Experiment [2] has as its target T3, Neprilysin (Mus musculus) (UniProt Q61391).
T3 sequence (whole entry): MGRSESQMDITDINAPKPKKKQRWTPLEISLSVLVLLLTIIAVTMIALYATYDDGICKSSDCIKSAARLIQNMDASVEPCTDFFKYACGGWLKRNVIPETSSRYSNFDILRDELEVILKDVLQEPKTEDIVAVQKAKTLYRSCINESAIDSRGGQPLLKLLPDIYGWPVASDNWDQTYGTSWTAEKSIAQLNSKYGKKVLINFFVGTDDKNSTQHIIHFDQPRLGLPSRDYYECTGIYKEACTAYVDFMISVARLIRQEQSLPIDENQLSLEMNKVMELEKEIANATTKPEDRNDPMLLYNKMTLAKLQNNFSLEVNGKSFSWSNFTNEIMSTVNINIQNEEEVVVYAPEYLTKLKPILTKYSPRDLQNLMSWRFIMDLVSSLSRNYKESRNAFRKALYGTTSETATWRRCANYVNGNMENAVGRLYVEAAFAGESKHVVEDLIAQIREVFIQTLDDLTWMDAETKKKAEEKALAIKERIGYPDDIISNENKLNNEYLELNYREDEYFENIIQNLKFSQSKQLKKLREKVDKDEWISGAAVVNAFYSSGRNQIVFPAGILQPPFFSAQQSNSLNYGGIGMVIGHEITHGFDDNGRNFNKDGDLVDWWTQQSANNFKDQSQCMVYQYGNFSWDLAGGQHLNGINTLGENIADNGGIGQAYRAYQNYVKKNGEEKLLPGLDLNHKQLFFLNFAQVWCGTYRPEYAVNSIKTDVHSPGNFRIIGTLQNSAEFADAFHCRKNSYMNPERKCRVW
Description: In vivo percent inhibition activity against kidney Neutral endopeptidase 2 hr after oral administration of a dose of 2.6 x 10e-5 mol/kg. In kind it is organism-based. A digest of the protocol:
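Mice given a single oral dose in 10% ethanol/10% cremophor/80% water; kidneys taken 2 h later and homogenized at 4 °C in 50 mM Tris-HCl pH 7.4. Membrane fraction (100000g) preincubated 5 min at 25 °C with bestatin and captopril, then incubated 10 min with [3H]-D-Ala2-Leu-enkephalin (2 × 10^-8 M). [3H]Tyr-D-Ala-Gly counted; blanks contained 10^-5 M retrothiorphan.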

For the compound `COc1ccc(C[C@H](S)C(=O)NCC(=O)N2[C@@H](c3ccccc3OC)CC[C@H]2C(=O)O)cc1`, the figures for the IC50 (on Neprilysin; in experiment [1]) were 2.5 nM and 2.2 nM, respectively.

In the case of `O=C(NCC(=O)N1[C@@H](c2cccc(O)c2)CC[C@H]1C(=O)O)[C@@H](S)Cc1cccc(O)c1`, the IC50 at Neprilysin is 4.3 nM; in experiment [1], 3.2 nM.

Take `Cc1ccccc1[C@@H]1CCC(C(=O)O)N1C(=O)CNC(=O)[C@@H](S)Cc1ccccc1` (single isomer, unassigned; 18): the IC50 against Neprilysin amounted to 17 nM; in experiment [1] it was 48 nM.

Turning to `O=C(O)c1ccc(CC(S)C(=O)NCC(=O)N2[C@@H](c3ccccc3O)CC[C@H]2C(=O)O)cc1` (some centres not stated), the IC50 at Neprilysin was 62 nM; in experiment [1], 5.3 nM.

Take `O=C(NCC(=O)N1[C@@H](c2cccc(O)c2)CC[C@H]1C(=O)O)[C@@H](S)Cc1ccccc1`: the IC50 against Neprilysin worked out at 2.4 nM; in experiment [1], 1.5 nM.

Take `Cc1ccccc1C1CC[C@H](C(=O)O)N1C(=O)CNC(=O)[C@@H](S)Cc1ccccc1` (single isomer, unassigned): the IC50 against Neprilysin worked out at 25 nM; in experiment [1], 112 nM.

`CC[C@H](C)C(S)C(=O)NCC(=O)N1[C@@H](c2ccccc2)CC[C@H]1C(=O)O` (some centres not stated): the IC50 against Neprilysin came out at 50 nM; in experiment [1] it was 3.7 nM.

As for `Cc1cccc(C2CCC(C(=O)O)N2C(=O)CNC(=O)[C@@H](S)Cc2ccc(O)cc2)c1` (some centres not stated), the IC50 against Neprilysin turned out to be 1.5 nM; in experiment [1], 3.1 nM.

As to `O=C(NCC(=O)N1[C@@H](c2ccc(O)cc2)CC[C@H]1C(=O)O)[C@@H](S)Cc1ccc(O)cc1`, the IC50 at Neprilysin stood at 6.36 nM; in experiment [1] it was 0.46 nM. For the same compound, the inhibition in experiment [2] was 25%.

As to `Nc1ccc([C@H]2CC[C@@H](C(=O)O)N2C(=O)CNC(=O)[C@@H](S)Cc2ccc(O)cc2)cc1`, the IC50 against Neprilysin turned out to be 26 nM; in experiment [1] it was 23 nM.

On to `Cc1ccccc1[C@@H]1CCC(C(=O)O)N1C(=O)CNC(=O)[C@@H](S)Cc1ccc(O)cc1` (single isomer, unassigned), for which the IC50 on Neprilysin is 5.1 nM; in experiment [1] it was 12.5 nM.

Take `O=C(NCC(=O)N1[C@@H](c2ccccc2O)CC[C@H]1C(=O)O)C(S)Cc1ccc(Cl)cc1` (some centres not stated): the IC50 at Neprilysin stood at 1.2 nM; in experiment [1], 0.9 nM.

Take `Cc1cccc([C@H]2CC[C@@H](C(=O)O)N2C(=O)CNC(=O)[C@@H](S)Cc2ccccc2)c1`: the IC50 against Neprilysin was 2.3 nM; in experiment [1], 6.2 nM.

On to `O=C(NCC(=O)N1[C@@H](c2ccccc2)CC[C@H]1C(=O)O)[C@@H](S)Cc1ccc(O)cc1`, for which the results for the IC50 (at Neprilysin; in experiment [1]) were 3.4 nM and 4.2 nM, respectively.

Regarding `COc1ccc(C[C@H](S)C(=O)NCC(=O)N2[C@@H](c3ccccc3O)CC[C@H]2C(=O)O)cc1`, the IC50 was 2.2 nM at Neprilysin and 0.42 nM in experiment [1].

On to `C[C@H](NC(=O)[C@@H](S)Cc1ccccc1)C(=O)N1[C@@H](c2ccccc2)CC[C@H]1C(=O)O`, for which the IC50 on Neprilysin stood at 10 nM; in experiment [1] it was 45 nM.

As to `Cc1ccccc1[C@@H]1CCC(C(=O)O)N1C(=O)CNC(=O)[C@@H](S)Cc1ccccc1` (single isomer, unassigned; 17), the IC50 was determined as 8.5 nM at Neprilysin and 33 nM in experiment [1].

On to `O=C(NCC(=O)N1[C@@H](c2cccc(O)c2)CC[C@H]1C(=O)O)C(S)Cc1ccc(F)cc1` (some centres not stated), for which the IC50 on Neprilysin was 5.3 nM; in experiment [1], 3.8 nM.

With `NCCCCC(S)C(=O)NCC(=O)N1[C@@H](c2ccccc2)CC[C@H]1C(=O)O` (some centres not stated), the IC50 was determined as 500 nM against Neprilysin and 403 nM in experiment [1].

Take `Nc1ccc(C[C@H](S)C(=O)NCC(=O)N2[C@@H](c3ccccc3)CC[C@H]2C(=O)O)cc1`: the IC50 is 1.8 nM at Neprilysin and 3.5 nM in experiment [1].

Consider `COc1ccccc1[C@H]1CC[C@@H](C(=O)O)N1C(=O)CNC(=O)[C@@H](S)Cc1ccc(O)cc1`, for which the figures for the IC50 (at Neprilysin; in experiment [1]) were 3.4 nM and 4.5 nM, respectively.

As for `O=C(NCC(=O)N1[C@@H](c2ccccc2O)CC[C@H]1C(=O)O)[C@@H](S)Cc1ccccc1`, the IC50 at Neprilysin came out at 1 nM; in experiment [1], 0.5 nM.

Consider `O=C(NCC(=O)N1[C@@H](c2ccccc2)CC[C@H]1C(=O)O)[C@H](S)Cc1ccccc1`, for which the figures for the IC50 (against Neprilysin; in experiment [1]) were 3.2 nM and 25 nM, respectively.

For the origin of these results see ChEMBL document CHEMBL1129041, “Design of orally active dual inhibitors of neutral endopeptidase and angiotensin-converting enzyme with long duration of action” (J Med Chem, 1996).
